Where a SMILES comes first, the peptide text is derived from it. [ ]: non-standard residue; d: D form. The star is where a group is joined. NH(Colchicin-10-yl) = COc1cc2c(c(OC)c1OC)-c1ccc(N*)c(=O)cc1[C@@H](NC(C)=O)CC2; FITC = O=C1OC2(c3ccc(O)cc3Oc3cc(O)ccc32)c2ccc(NC(=S)*)cc21; hPhe = N[C@@H](CCc1ccccc1)C(=O)O; Cit = NC(=O)NCCC[C@H](N)C(=O)O; βAla = NCCC(=O)O
How the values were obtained:
HT1080 tumors [1] = assay: Antitumor activity, HT1080 xenograft, single agent; assay type: in vivo, mouse
In short: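 Female Balb/c nude mice (6–8 wk) carried s.c. HT1080 xenograft fragments (2–3 mm³) and were randomized at ~32 mm³. They got a single i.p. dose of test conjugate (37.5, 50, 62.5 or 75 mg kg⁻¹) or molar-equivalent free metabolite (7.5–15 mg kg⁻¹). Caliper volume ((a²×b)/2, normalized to day 0) and body weight were recorded daily for up to 64 days. Growth delay was the time to tumor-volume doubling relative to control. Mann-Whitney U test.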

[2] = test system: HT1080 cells (MT1-MMP positive); assay: MTT chemosensitivity assay, HT1080 cells; assay type: cell-based, human; details: in vitro, MTT IC50 ratio
In short: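 HT1080 and MCF7 cells were grown in RPMI 1640 with 10% FBS, 1 mmol/L pyruvate and 2 mmol/L glutamine, at low passage. MTT assay: exposure to test conjugate (2.4 nmol/L–5 μmol/L), free metabolite (0.1 nmol/L–5 μmol/L) or DMSO for 24 or 96 h. Survival was read 96 h post-treatment and IC50 taken from survival curves; mean ± SD of 3 independent experiments.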

[3] = Pharmacokinetics and tissue distribution in HT1080 tumor-bearing mice; assay type: in vivo, mouse; details: ICT2552 10.2 mg kg−1 i.p., 4 h post-administration
In short: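 Mice bearing HT1080 tumours received i.p. test conjugate (150 mg kg⁻¹), free metabolite (10.2 mg kg⁻¹) or vehicle (10% DMSO/Arachis oil). Tumour, blood, liver, kidney, lung, heart and spleen were collected at set times. Plasma (5000 g, 10 min) was diluted 1:5 into methanol; tissues were snap-frozen and homogenized in ice-cold methanol. Supernatants went to LC-MS against agent-free plasma/tissue calibrators; 3 mice per time point.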

[4] = ICT2588 metabolism ex vivo in MCF7 xenograft homogenate; assay type: in vitro ADME; details: human, other tissue homogenate, pH 7.6
In short: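 Supernatants were run at 100 mg tissue per ml with test compound at 20 μmol/L final. Aliquots taken over 120 min were acetonitrile-precipitated and analysed by LC-MS: reverse-phase, 22.5–50% acetonitrile/0.05% TFA gradient over 30 min, parent quantified at 360 nm. Three independent experiments.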

MCF7 = assay: Intracellular fluorescence following treatment; assay type: cell-based, human; details: in vitro
HT1080 tumors [5] = assay: Vascular shutdown and tumor necrosis in HT1080 tumors; assay type: in vivo, mouse; details: 24 h after i.p. ICT2588 150 mg kg−1, HT1080 tumor-bearing mice, mean of 3 mice
In short: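 Mice bearing HT1080 tumours got i.p. test conjugate (150 mg kg⁻¹), free metabolite (10.2 mg kg⁻¹) or vehicle (10% DMSO/Arachis oil). Functional tumour vasculature and hemorrhagic necrosis were assessed 24 h later; mean of 3 mice ± standard error.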

Compound | tumor growth delay (HT1080 tumors [1]; ICT2552 15 mg kg−1 single i.p. dose (equimolar to ICT2588 75 mg kg−1)) | antitumor response compared with ICT2588 at equimolar doses (HT1080 tumors [1]; ICT2552 7.5, 10, 12.5 and 15 mg kg−1 i.p.) | chemosensitivity of HT1080 cells relative to MCF7 cells [2] | concentration of ICT2552 in plasma [3] | concentration of ICT2552 in tumor versus liver tissue [3] | half-life [4] | cell entry / intracellular fluorescence following treatment (MCF7) | increase in hemorrhagic necrosis (HT1080 tumors [5]) | tumor growth delay (HT1080 tumors [1]; ICT2588 75 mg kg−1 single i.p. dose, p<0.01) | loss in mouse bodyweight (maximum) (HT1080 tumors [1]; all doses of ICT2588 used (37.5-75 mg kg−1 i.p.), data not shown)
COc1cc2c(c(OC)c1OC)-c1ccc(N)c(=O)cc1[C@@H](NC(C)=O)CC2 [ICT2552, azademethylcolchicine] | 1.9 days | significantly lower antitumor response | equally cytotoxic to HT1080 and MCF7 cells | below the level of detection | not significantly different |  |  |  |  | 
COc1cc2c(c(OC)c1OC)-c1ccc(NC(=O)[C@H](Cc3ccc(O)cc3)NC(=O)[C@H](CC(C)C)NC(=O)[C@H](Cc3ccc(O)cc3)NC(=O)[C@H](CCc3ccccc3)NC(=O)CNC(=O)[C@H](CCCNC(N)=O)NC(=O)[C@H](CO)NC(=O)[C@H](CCCNC(=N)N)NC(=O)CCNC(=S)Nc3ccc4c(c3)C(=O)OC43c4ccc(O)cc4Oc4cc(O)ccc43)c(=O)cc1[C@@H](NC(C)=O)CC2 [ICT2588] ({FITC-βAla}-RS[Cit]G[hPhe]YLY-{NH(Colchicin-10-yl)}; N-terminus and C-terminus assumed) |  |  | at least 10 fold |  |  | 33.1 min | lack of observable intracellular fluorescence | 3 fold | 4.4 days | ≤ 6%

Reference: publication PMC2933508 (Cancer research, 2010)
